Active and inactive are the calls of the source. The rule behind the calls is not given here.
Key:
Platelet [1] = assay: Induction of 1.4 x 10^-6 M PGH2-induced platelet aggregation in human platelet rich plasma at 10^-4 to 10^-6 M incubated for 1.5 mins at 37.5 degC
Platelet [2] = assay: Inhibition of 9.5 x 10^-7 M 9,11 methanoepoxy-PGH2-induced platelet aggregation in human platelet rich plasma at 10^-4 M incubated for 1.5 mins at 37.5 degC; format: functional
Method in brief: (§1)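 Human platelet-rich plasma incubated with test agent for 1.5 min at 37.5 °C, then aggregating agent added. Aggregation followed for 5 min turbidimetrically in a dual-channel aggregometer. Baseline (0%) was set with PRP. Full scale (100%) was set at the optical density of plasma treated with the aggregating agent alone. Agents were also checked for agonist activity at 10^-4 and 10^-6 M.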

Platelet [3] = assay: Induction of 9.5 x 10^-7 M 9,11 methanoepoxy-PGH2-induced platelet aggregation in human platelet rich plasma at 10^-4 to 10^-6 M incubated for 1.5 mins at 37.5 degC
Platelet [4] = assay: Inhibition of 8.2 x 10^-4 M arachidonic acid-induced platelet aggregation in human platelet rich plasma at 10^-4 M incubated for 1.5 mins at 37.5 degC; format: functional
Method in brief: as §1

Platelet [5] = assay: Induction of 8.2 x 10^-4 M arachidonic acid-induced platelet aggregation in human platelet rich plasma at 10^-4 to 10^-6 M incubated for 1.5 mins at 37.5 degC
Platelet [6] = assay: Inhibition of 2 x 10^-6 M ADP-induced platelet aggregation in human platelet rich plasma at 10^-4 to 10^-6 M incubated for 1.5 mins at 37.5 degC; format: functional
Method in brief: as §1

Platelet [7] = assay: Inhibition of 1.4 x 10^-6 M PGH2-induced platelet aggregation in human platelet rich plasma at 10^-4 M incubated for 1.5 mins at 37.5 degC; format: functional
Method in brief: as §1

Platelet [8] = assay: Inhibition of 2 x 10^-6 M ADP-induced platelet aggregation in human platelet rich plasma at 10^-4 M incubated for 1.5 mins at 37.5 degC; format: functional
Method in brief: as §1

Platelet [9] = assay: Inhibition of 8.5 x 10^-7 M 9,11 methanoepoxy-PGH2-induced platelet aggregation in human platelet rich plasma incubated for 1.5 mins at 37.5 degC; format: functional; conditions: 0.025 h
Platelet [10] = assay: Inhibition of TxA2-induced platelet aggregation in aspirinated human platelet at 10^-4 M incubated for 1.5 mins at 37.5 degC cells preincubated with PGH2 for 15 secs; format: functional, cell-based
Method in brief: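 TxA2 was generated by stirring human platelet microsomes (0.1 mL, 1.9 mg protein/mL) with PGH2 at 37.5 °C for 15 s. The methods give PGH2 as 10^-4 M; the legend gives it as 1.4 nmol. Aspirinated PRP (0.9 mL), preincubated 1.5 min with inhibitor, was then added. Aggregation was monitored for 5 min. Boiled microsomes served as control.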

Platelet [11] = assay: Effect on arachidonic acid metabolism in washed human platelet assessed as TxB2 level at 10^-4 M by GC-MS analysis (reference value: 14 nmol); format: functional
Platelet [12] = assay: Inhibition of 8.3 x 10^-4 M arachidonic acid-induced platelet aggregation in human platelet rich plasma incubated for 1.5 mins at 37.5 degC; format: functional; conditions: 0.025 h
Platelet [13] = assay: Effect on arachidonic acid metabolism in washed human platelet assessed as HETE level at 10^-4 M by GC-MS analysis (reference value: 23 nmol); format: functional
Thromboxane-A synthase = molecular target: T1, Thromboxane-A synthase (Homo sapiens, UniProt P24557); assay: Inhibition of thromboxane synthetase in intact human platelet microsomes assessed as inhibition of [1-14C]PGH2 to [1-14C]TxA2
T1 sequence (P24557 whole entry): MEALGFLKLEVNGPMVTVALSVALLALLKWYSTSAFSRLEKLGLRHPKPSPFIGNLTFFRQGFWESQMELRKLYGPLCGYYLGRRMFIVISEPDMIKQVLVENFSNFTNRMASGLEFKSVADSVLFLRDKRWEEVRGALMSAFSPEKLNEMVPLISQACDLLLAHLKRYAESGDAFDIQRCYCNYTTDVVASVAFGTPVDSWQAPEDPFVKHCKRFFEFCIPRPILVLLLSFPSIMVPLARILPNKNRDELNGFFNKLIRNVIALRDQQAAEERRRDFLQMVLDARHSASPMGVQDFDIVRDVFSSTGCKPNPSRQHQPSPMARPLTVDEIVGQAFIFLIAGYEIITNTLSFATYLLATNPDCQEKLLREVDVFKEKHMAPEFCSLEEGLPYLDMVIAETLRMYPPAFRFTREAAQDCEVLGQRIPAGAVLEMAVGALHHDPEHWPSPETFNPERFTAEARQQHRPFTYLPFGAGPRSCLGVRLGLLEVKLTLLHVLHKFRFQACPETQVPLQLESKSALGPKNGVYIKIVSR

IC50 (Platelet [9]) [µM] | IC50 (Platelet [12]) [µM] | IC50 (Thromboxane-A synthase) [nM] | Structure (SMILES) | induction (Platelet [1]) | inhibition (INH) (Platelet [2]) [%] | induction of platelet aggregation (Platelet [3]) | inhibition (INH) (Platelet [4]) [%] | induction of platelet aggregation (Platelet [5]) | inhibition (Platelet [6]) | inhibition (INH) (Platelet [7]) [%] | inhibition (INH) (Platelet [8]) [%] | inhibition (Platelet [10]) | Activity (Platelet [11]) [nmol] | Activity (Platelet [13]) [nmol]
– | – | – | CCOC(=O)N1[C@H]2C[C@@H]([C@H](CCCCCCC(=O)O)[C@H]2O)N1C(=O)OCC (racemic) | inactive | 21 | inactive | 0 | inactive | inactive | – | – | – | – | –
– | – | – | CCCCCC(O)CO[C@@H]1[C@@H](CCCCCCC(=O)O)[C@@H]2C[C@@H]1N(C(=O)OCC)N2C(=O)OCC (mixture of isomers) | inactive | 20 | inactive | 0 | inactive | inactive | – | – | – | – | –
36 | – | – | C=CCO[C@@H]1[C@@H](CCCCCCC(=O)O)[C@@H]2C[C@@H]1N(C(=O)OCC)N2C(=O)OCC (racemic) | inactive | 88 | inactive | 0 | inactive | inactive | 100 | 0 | – | – | –
5.5 | 31 | 1000 | CCCCCC(O)CO[C@@H]1[C@@H](CCCCCCC(=O)O)[C@@H]2C[C@@H]1N=N2 (mixture of isomers) | inactive | 100 | inactive | 100 | inactive | inactive | 100 | 0 | Active | 0 | 27
– | – | – | C=CCO[C@@H]1[C@@H](CCCCCCC(=O)O)[C@@H]2C[C@@H]1N=N2 (racemic) | inactive | 20 | inactive | 0 | inactive | inactive | – | – | – | – | –
